According to ChEMBL document CHEMBL2440101, “Total syntheses and cytotoxicity of kealiiquinone, 2-deoxy-2-aminokealiiquinone and analogs” (Bioorg Med Chem Lett, 2013):

System: MCF7
Test: Cytotoxicity against human MCF7 cells after 96 hrs by MTT assay
Assay type: functional, cell-based
Conditions: MCF7, 96 h
Method in brief: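 MCF7 breast cancer cells; MTT growth assay with cisplatin as positive control. IC50 taken from cytotoxicity (concentration-response) plots and reported with SEM.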

SMILES	IC50 [µM]
COC1=C(OC)C(=O)c2c(cc3c([nH]c(=O)n3C)c2-c2ccc(OC)cc2)C1=O	91.9
COC1=C(OC)C(=O)c2c(cc3c(nc(N)n3C)c2-c2ccc(OC)cc2)C1=O	43.8
COc1ccc(-c2c3cc(OC)c(OC)cc3cc3c2nc(N)n3C)cc1	28.8
COc1ccc(-c2c3nc(N)n(C)c3cc3cc(OC)c(OC)c(OC)c23)cc1	> 100
COc1ccc(-c2c3cc(OCc4ccccc4)c(OC)cc3cc3c2ncn3C)cc1	92
COc1ccc(-c2c3cc(OC)c(OC)cc3cc3c2ncn3C)cc1	28
COc1ccc(-c2c3ncn(C)c3cc3cc(OC)c(OC)c(OC)c23)cc1	99.8
COC1=C(OC)C(=O)c2c(cc3c(ncn3C)c2-c2ccc(OC)cc2)C1=O	41.1
COc1ccc(-c2c3[nH]c(=O)n(C)c3cc3cc(OC)c(OC)c(OC)c23)cc1	29.9
COc1ccc(-c2c3cc(OC)c(OC)c(OC)c3cc3c2nc(N)n3C)cc1	22.7
COc1ccc(-c2c3cc(OC)c(OC)c(OC)c3cc3c2ncn3C)cc1	68.2
COc1ccc(-c2c3cc(O)c(OC)cc3cc3c2ncn3C)cc1	> 100
COc1ccc(-c2c3cc(O)c(OC)cc3cc3c2[nH]c(=N)n3C)cc1 [KEALIININE A]	23.4
